# Laboratory results as given in ChEMBL document CHEMBL2203112, “Synthesis, evaluation of anti-HIV-1 and anti-HCV activity of novel 2',3'-dideoxy-2',2'-difluoro-4'-azanucleosides” (Bioorg Med Chem, 2012).
# Active and inactive are the calls of the source. The calls are words filed in the database; no cut-off is given here.
# Columns and labels:
# Vero = experiment: Cytotoxicity against african green monkey Vero cells; type: cell-based; conditions: Chlorocebus sabaeus
# In short: (§1)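 Cytotoxicity measured in lymphocytic CEM cells and in Vero (African green monkey kidney) cells; expressed as IC50 (μM).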
# CCRF-CEM = experiment: Cytotoxicity against human CEM cells; type: cell-based; in short: as §1
# PBMC = experiment: Cytotoxicity against human PBMC; type: cell-based
# In short: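 Cytotoxicity measured in uninfected, phytohemagglutinin-stimulated human PBM cells; expressed as IC50 (μM).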
# Hepatitis C virus = experiment: Antiviral activity against HCV assessed as inhibition of viral replication at 10 uM; type: functional, organism-based; conditions: Hepacivirus hominis
# In short: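 HCV replicon assay with a single test concentration of 10 μM; 2′-C-Me-cytidine served as positive control.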
# [1] = test system: Human immunodeficiency virus 1; experiment: Antiviral activity against HIV1 LAI infected in human PBMC assessed as inhibition of viral replication; type: functional, organism-based; conditions: Human immunodeficiency virus 1, LAI
SMILES,IC50 (Vero),IC50 (CCRF-CEM),IC50 (PBMC),inhibition (Hepatitis C virus),EC50 [1],EC90 [1]
CC(C)(C)OC(=O)N1[C@H](CO)CC(F)(F)[C@H]1n1ccc(=O)[nH]c1=O,> 100 µM,> 100 µM,> 100 µM,inactive,> 100 µM,> 100 µM
"CC(C)(C)OC(=O)N1C(n2cnc3c(Cl)ncnc32)C(F)(F)C[C@H]1CO (single isomer, unassigned; 26) [listing 1 of 2 here]",> 100 µM,57.1 µM,> 100 µM,–,> 100 µM,> 100 µM
CC(C)(C)OC(=O)N1[C@H](CO)CC(F)(F)[C@H]1n1cc(F)c(=O)[nH]c1=O,> 100 µM,> 100 µM,30.5 µM,inactive,36.9 µM,75.6 µM
"CC(C)(C)OC(=O)N1C(n2cnc3ncnc(Cl)c32)C(F)(F)C[C@H]1CO (single isomer, unassigned; 28) [listing 1 of 2 here]",–,–,–,inactive,–,–
"CC(C)(C)OC(=O)N1C(n2cnc3c(Cl)ncnc32)C(F)(F)C[C@H]1CO (single isomer, unassigned; 27) [listing 1 of 2 here]",> 100 µM,38.1 µM,58.1 µM,–,64.5 µM,> 100 µM
"CC(C)(C)OC(=O)N1C(n2cnc3c(N)ncnc32)C(F)(F)C[C@H]1CO (single isomer, unassigned; 30) [listing 1 of 2 here]",–,–,–,inactive,–,–
"CC(C)(C)OC(=O)N1C(n2cnc3ncnc(N)c32)C(F)(F)C[C@H]1CO (single isomer, unassigned; 33) [listing 1 of 2 here]",–,–,–,inactive,–,–
CC(C)(C)OC(=O)N1[C@H](CO)CC(F)(F)[C@@H]1n1ccc(=O)[nH]c1=O,44.4 µM,> 100 µM,81.4 µM,inactive,> 100 µM,> 100 µM
"CC(C)(C)OC(=O)N1C(n2cnc3c(Cl)ncnc32)C(F)(F)C[C@H]1CO (single isomer, unassigned; 26) [listing 2 of 2 here]",–,–,–,inactive,–,–
"CC(C)(C)OC(=O)N1C(n2cnc3c(Cl)ncnc32)C(F)(F)C[C@H]1CO (single isomer, unassigned; 27) [listing 2 of 2 here]",–,–,–,inactive,–,–
"CC(C)(C)OC(=O)N1C(n2cnc3ncnc(N)c32)C(F)(F)C[C@H]1CO (single isomer, unassigned; 32) [listing 1 of 2 here]",> 100 µM,> 100 µM,> 100 µM,–,> 100 µM,> 100 µM
"CC(C)(C)OC(=O)N1C(n2cnc3ncnc(Cl)c32)C(F)(F)C[C@H]1CO (single isomer, unassigned; 29) [listing 1 of 2 here]",> 100 µM,55.4 µM,59.5 µM,–,92.3 µM,> 100 µM
"CC(C)(C)OC(=O)N1C(n2cnc3ncnc(Cl)c32)C(F)(F)C[C@H]1CO (single isomer, unassigned; 28) [listing 2 of 2 here]",> 100 µM,> 100 µM,> 100 µM,–,> 100 µM,> 100 µM
"CC(C)(C)OC(=O)N1C(n2cnc3ncnc(N)c32)C(F)(F)C[C@H]1CO (single isomer, unassigned; 33) [listing 2 of 2 here]",> 100 µM,> 100 µM,> 100 µM,–,> 100 µM,> 100 µM
"CC(C)(C)OC(=O)N1C(n2cnc3c(N)ncnc32)C(F)(F)C[C@H]1CO (single isomer, unassigned; 31) [listing 1 of 2 here]",–,–,–,inactive,–,–
"CC(C)(C)OC(=O)N1C(n2cnc3ncnc(N)c32)C(F)(F)C[C@H]1CO (single isomer, unassigned; 32) [listing 2 of 2 here]",–,–,–,inactive,–,–
"CC(C)(C)OC(=O)N1C(n2cnc3ncnc(Cl)c32)C(F)(F)C[C@H]1CO (single isomer, unassigned; 29) [listing 2 of 2 here]",–,–,–,inactive,–,–
"CC(C)(C)OC(=O)N1C(n2cnc3c(N)ncnc32)C(F)(F)C[C@H]1CO (single isomer, unassigned; 30) [listing 2 of 2 here]",> 100 µM,> 100 µM,> 100 µM,–,> 100 µM,> 100 µM
Cc1cn([C@H]2C[C@H](N=[N+]=[N-])[C@@H](CO)O2)c(=O)[nH]c1=O [ZIDOVUDINE],–,–,> 100 µM,inactive,–,0.0027 µM
CC(C)(C)OC(=O)N1[C@H](CO)CC(F)(F)[C@@H]1n1cc(F)c(=O)[nH]c1=O,> 100 µM,> 100 µM,28.2 µM,inactive,44.5 µM,90.8 µM
"CC(C)(C)OC(=O)N1C(n2cnc3c(N)ncnc32)C(F)(F)C[C@H]1CO (single isomer, unassigned; 31) [listing 2 of 2 here]",> 100 µM,> 100 µM,> 100 µM,–,> 100 µM,> 100 µM
